Test results reported in ChEMBL document CHEMBL1914441, “Discovery and optimization of a biphenylacetic acid series of prostaglandin D2 receptor DP2 antagonists with efficacy in a murine model of allergic rhinitis” (Bioorg Med Chem Lett, 2011).
pIC50: −log10 of the molar value. Active and inactive are the calls of the source. The calls are words filed in the database; no cut-off is given here.

Tests used:
[1] = target: T1, Prostaglandin D2 receptor 2 (Homo sapiens, UniProt Q9Y5Y4); test: Displacement of [3H]-PGD2 from human prostanoid DP2 receptor expressed in human 293T cells by liquid scintillation counting; type: cell-based
T1 sequence (Q9Y5Y4 whole entry): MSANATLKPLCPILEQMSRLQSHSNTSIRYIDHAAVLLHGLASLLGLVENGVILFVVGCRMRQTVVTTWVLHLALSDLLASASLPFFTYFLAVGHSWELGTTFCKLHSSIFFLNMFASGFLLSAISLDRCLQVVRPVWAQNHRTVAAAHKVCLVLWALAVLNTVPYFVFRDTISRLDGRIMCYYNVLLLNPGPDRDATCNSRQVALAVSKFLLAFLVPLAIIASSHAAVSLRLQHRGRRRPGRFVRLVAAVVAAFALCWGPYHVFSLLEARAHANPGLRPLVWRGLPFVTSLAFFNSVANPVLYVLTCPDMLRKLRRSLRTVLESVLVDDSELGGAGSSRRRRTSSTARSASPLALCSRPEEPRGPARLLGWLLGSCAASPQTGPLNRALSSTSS
How it was run: (§1)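 Membranes from 293 cells stably expressing human DP2 were incubated with [³H]-PGD₂ across increasing compound concentrations. Membranes were harvested and washed, and bound radioactivity was counted. The IC50 is the concentration giving 50% inhibition of [³H]-PGD₂ binding. The assay was run without and with 0.2% human serum albumin to gauge protein shift. Mean of at least three experiments.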

[2] = target: T1, Prostaglandin D2 receptor 2; test: Displacement of [3H]-PGD2 from human prostanoid DP2 receptor expressed in human 293T cells by liquid scintillation counting in presence of 0.2 % human serum albumin; type: cell-based; how it was run: as §1
Thromboxane A2 receptor = target: T2, Thromboxane A2 receptor (Homo sapiens, UniProt P21731); test: Displacement of [3H]-SQ-29,548 from human TP receptor expressed in human platelet membranes; type: cell membranes
T2 sequence (P21731 whole entry): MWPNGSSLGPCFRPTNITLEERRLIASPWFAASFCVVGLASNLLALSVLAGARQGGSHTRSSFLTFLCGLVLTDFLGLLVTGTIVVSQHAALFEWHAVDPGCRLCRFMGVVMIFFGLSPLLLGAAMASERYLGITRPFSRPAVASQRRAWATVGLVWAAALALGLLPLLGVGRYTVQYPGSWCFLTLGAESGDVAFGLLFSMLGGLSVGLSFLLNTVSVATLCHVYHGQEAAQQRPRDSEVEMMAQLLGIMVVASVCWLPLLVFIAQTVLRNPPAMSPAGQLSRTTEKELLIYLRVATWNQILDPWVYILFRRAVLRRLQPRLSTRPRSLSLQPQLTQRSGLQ
How it was run: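 TP binding was measured with human platelet membranes and ³H-SQ-29,548 as radioligand.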

hERG (KCNH2) = hERG (KCNH2) (Homo sapiens, UniProt Q12809); test: Inhibition of human ERG at 10 uM by patch clamp assay
hERG (KCNH2), sequence (Q12809 whole entry): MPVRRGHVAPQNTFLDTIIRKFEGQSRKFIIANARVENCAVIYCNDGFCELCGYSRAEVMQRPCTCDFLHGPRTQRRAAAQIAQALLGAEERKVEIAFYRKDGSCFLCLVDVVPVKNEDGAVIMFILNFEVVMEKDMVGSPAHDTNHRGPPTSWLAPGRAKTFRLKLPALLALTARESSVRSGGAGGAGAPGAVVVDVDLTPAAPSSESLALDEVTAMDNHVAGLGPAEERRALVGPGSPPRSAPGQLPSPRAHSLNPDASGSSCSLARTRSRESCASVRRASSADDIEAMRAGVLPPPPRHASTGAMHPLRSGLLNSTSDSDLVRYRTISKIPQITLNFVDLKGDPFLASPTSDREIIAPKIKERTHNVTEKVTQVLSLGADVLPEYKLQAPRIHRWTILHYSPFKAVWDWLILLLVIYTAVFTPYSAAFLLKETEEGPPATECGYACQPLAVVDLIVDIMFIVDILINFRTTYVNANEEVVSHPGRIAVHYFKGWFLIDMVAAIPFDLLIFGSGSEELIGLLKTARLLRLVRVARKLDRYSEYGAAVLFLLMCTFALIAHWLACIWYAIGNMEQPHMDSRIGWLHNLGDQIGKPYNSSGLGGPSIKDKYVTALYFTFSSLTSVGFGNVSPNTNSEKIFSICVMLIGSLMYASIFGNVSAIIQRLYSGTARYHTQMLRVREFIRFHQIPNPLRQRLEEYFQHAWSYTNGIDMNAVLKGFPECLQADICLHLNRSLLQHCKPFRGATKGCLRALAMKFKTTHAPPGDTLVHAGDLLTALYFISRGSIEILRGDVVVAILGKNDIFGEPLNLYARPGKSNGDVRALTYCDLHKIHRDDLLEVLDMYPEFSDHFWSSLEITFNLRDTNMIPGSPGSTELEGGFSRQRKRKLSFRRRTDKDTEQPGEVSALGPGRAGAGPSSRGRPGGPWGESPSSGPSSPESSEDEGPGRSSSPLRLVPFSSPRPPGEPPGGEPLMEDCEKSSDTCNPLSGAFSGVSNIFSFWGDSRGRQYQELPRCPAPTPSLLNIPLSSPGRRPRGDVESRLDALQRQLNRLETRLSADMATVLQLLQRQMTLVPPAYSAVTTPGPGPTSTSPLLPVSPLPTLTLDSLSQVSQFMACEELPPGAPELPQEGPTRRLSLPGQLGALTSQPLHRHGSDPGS
How it was run: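 hERG inhibition was measured by patch clamp, performed by an external contract laboratory.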

Cytochrome P450 2D6 = Cytochrome P450 2D6 (Homo sapiens, UniProt P10635); test: Inhibition of human CYP2D6; type: ADME
Cytochrome P450 2D6, sequence (P10635 whole entry): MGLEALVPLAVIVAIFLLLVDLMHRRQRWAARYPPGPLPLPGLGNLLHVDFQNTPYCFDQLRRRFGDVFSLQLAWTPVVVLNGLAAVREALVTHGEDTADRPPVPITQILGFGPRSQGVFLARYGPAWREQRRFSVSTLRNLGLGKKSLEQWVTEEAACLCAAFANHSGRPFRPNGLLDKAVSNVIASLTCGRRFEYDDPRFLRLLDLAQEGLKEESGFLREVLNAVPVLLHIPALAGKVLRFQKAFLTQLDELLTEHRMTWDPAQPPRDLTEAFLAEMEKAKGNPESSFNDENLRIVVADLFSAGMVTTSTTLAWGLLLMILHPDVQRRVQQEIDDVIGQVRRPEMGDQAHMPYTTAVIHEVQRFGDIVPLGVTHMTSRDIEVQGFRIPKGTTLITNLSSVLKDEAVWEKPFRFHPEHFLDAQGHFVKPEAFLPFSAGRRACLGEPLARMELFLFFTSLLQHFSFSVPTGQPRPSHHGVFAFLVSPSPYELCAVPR

Cytochrome P450 2C9 = Cytochrome P450 2C9 (Homo sapiens, UniProt P11712); test: Inhibition of human CYP2C9; type: ADME
Cytochrome P450 2C9, sequence (P11712 whole entry): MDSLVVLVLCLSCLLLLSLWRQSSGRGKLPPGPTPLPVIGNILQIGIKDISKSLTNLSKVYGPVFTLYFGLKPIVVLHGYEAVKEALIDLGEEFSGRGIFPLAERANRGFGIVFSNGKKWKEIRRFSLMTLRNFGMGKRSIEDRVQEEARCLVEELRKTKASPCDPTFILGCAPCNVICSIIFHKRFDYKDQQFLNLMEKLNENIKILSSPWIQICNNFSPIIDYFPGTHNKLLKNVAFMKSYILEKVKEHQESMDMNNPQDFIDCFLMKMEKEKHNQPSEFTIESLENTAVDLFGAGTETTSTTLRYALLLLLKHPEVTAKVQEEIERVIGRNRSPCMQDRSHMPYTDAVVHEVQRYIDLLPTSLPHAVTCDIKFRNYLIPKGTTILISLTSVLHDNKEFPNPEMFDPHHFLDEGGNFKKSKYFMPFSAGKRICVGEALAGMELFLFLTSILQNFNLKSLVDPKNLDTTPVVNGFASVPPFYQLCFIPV

[3] = target: T3, Prostaglandin D2 receptor (Homo sapiens, UniProt Q13258); test: Displacement of [3H]-PGD2 from human DP1 receptor expressed in human platelet membranes; type: cell membranes
T3 sequence (Q13258 whole entry): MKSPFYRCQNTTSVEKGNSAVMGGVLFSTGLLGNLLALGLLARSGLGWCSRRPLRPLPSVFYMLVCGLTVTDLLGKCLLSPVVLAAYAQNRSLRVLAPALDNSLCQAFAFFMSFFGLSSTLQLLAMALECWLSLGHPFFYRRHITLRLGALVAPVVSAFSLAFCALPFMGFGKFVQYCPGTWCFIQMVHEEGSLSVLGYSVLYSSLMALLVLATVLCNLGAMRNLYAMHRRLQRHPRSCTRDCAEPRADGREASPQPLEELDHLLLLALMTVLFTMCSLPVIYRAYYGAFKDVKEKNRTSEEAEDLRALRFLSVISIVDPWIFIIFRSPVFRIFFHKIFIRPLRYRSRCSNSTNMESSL

Cytochrome P450 3A4 = Cytochrome P450 3A4 (Homo sapiens, UniProt P08684); test: Inhibition of human CYP3A4; type: ADME
Cytochrome P450 3A4, sequence (P08684 whole entry): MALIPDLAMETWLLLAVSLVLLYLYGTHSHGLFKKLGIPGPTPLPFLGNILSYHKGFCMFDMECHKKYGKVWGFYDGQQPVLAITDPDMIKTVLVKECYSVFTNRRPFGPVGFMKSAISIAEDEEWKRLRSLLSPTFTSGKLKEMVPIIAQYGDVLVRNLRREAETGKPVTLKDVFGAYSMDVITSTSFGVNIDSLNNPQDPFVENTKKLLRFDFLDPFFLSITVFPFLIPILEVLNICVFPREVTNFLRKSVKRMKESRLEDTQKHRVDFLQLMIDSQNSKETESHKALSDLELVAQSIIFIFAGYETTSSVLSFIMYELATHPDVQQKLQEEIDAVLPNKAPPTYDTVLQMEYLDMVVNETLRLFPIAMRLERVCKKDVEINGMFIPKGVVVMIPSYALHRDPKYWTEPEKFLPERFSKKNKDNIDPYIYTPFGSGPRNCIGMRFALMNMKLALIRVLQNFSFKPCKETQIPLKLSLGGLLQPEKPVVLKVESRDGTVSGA

Prostacyclin receptor = Prostacyclin receptor (Homo sapiens, UniProt P43119); test: Displacement of [3H]-iloprost from human prostanoid IP receptor expressed in human 293T cells membranes; type: cell membranes
Prostacyclin receptor, sequence (P43119 whole entry): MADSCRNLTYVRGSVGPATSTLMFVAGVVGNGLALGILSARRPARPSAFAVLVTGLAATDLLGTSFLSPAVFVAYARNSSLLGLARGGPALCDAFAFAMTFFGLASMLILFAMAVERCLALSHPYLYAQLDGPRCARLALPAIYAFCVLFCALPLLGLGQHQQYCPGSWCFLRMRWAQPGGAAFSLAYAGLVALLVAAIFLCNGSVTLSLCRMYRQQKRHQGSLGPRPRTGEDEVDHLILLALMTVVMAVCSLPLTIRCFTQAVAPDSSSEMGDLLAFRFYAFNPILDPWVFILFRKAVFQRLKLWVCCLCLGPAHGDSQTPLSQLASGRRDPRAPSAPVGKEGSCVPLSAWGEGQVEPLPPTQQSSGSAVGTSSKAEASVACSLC
How it was run: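 IP binding was measured with membranes from hIP/293 cells and ³H-iloprost as radioligand.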

Mus musculus = test: Antiallergic effect in ovalbumin-sensitized BALB/c mouse allergic rhinitis model assessed as reduction in sneezing symptoms at 10 mg/kg, po administered 1 hr prior to OVA challenge on days 31 and 32 measured for 8 mins immediately after OVA challenge on day 32; type: functional, organism-based; set-up: dose 10 mg/kg
How it was run: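 Female BALB/c mice sensitized with intraperitoneal OVA (10 µg in Alum) on days 0 and 7, then given nasal OVA challenge. Compound or water vehicle was dosed orally 1 h before challenge on days 31 and 32 only. Sneezing was counted over an 8 min session immediately after the day 32 challenge. n = 4–10 mice per group, means ± SEM, Dunnett's test after ANOVA versus vehicle.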

[4] = Half life in dog at 2 mg/kg, iv and 5 mg/kg, po; type: ADME, organism-based, Canis lupus familiaris; conditions: in vivo
How it was run: (§2)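 Dog dosing used the sodium salt, given IV at 2 mpk in saline and PO at 5 mpk in 0.5% Methocel.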

[5] = Half life in rat at 2 mg/kg, iv; type: ADME, organism-based; set-up: dose 2 mg/kg, route intravenous; conditions: in vivo
How it was run: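 Rat dosing used the sodium salt, given IV at 2 mpk in water.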

[6] = Oral bioavailability in rat at 10 mg/kg; conditions: in vivo
[7] = Oral bioavailability in dog at 5 mg/kg; type: ADME, organism-based, Canis lupus familiaris; conditions: in vivo; how it was run: as §2

With `COc1ccc(-c2cc(CC(=O)O)ccc2OC)c(CN2C(=O)O[C@H](c3ccccc3)[C@@H]2C)c1` as the compound, how does the pIC50 [1] read?
The pIC50 was 5.89.

What about the pIC50 [2] of the same compound?
Its pIC50 is 5.21.

Which results are given for `CCN(Cc1cc(C(F)(F)F)ccc1-c1cc(CC(=O)O)ccc1OC)C(=O)OC`?
pIC50 (Thromboxane A2 receptor): 4.17; inhibition at 10 µM (hERG (KCNH2)): 5.9%; pIC50 (Cytochrome P450 2D6): < 4.52; pIC50 [1]: 8.05; pIC50 (Cytochrome P450 2C9): < 4.52; pIC50 [3]: 4.44; pIC50 [2]: 7.80; pIC50 (Cytochrome P450 3A4): < 4.52

With `C[C@H]1[C@@H](c2ccccc2)OC(=O)N1Cc1cc(C(F)(F)F)ccc1-c1ccccc1CCC(=O)O` as the compound, how does the pIC50 [1] read?
The pIC50 was 4.96.

What about the pIC50 [2] of the same compound?
Its pIC50 is 4.42.

With `COC(=O)N(Cc1ccccc1)Cc1cc(C(F)(F)F)ccc1-c1cc(CC(=O)O)ccc1OC` as the compound, how does the pIC50 (Thromboxane A2 receptor) read?
Its pIC50 is 4.20.

And the inhibition at 10 µM (hERG (KCNH2))?
Its inhibition at 10 µM is 1.2%.

And the pIC50 (Cytochrome P450 2D6)?
The pIC50 was under 4.52.

And the pIC50 [1]?
Its pIC50 is 8.10.

And the pIC50 (Cytochrome P450 2C9)?
The pIC50 was under 4.52.

And the pIC50 [3]?
Its pIC50 is 4.90.

What about the pIC50 [2] of the same compound?
Its pIC50 is 7.51.

What about the pIC50 (Cytochrome P450 3A4) of the same compound?
Its pIC50 is under 4.52.

With `C[C@H]1[C@@H](c2ccccc2)OC(=O)N1Cc1cc(F)ccc1-c1ccc(CC(=O)O)cc1` as the compound, how does the pIC50 [1] read?
The pIC50 was 6.44.

And the pIC50 [2]?
The pIC50 was 5.74.

With `COc1ccc(CC(=O)O)cc1-c1ccccc1CN1C(=O)O[C@H](c2ccccc2)[C@@H]1C` as the compound, how does the pIC50 [1] read?
The pIC50 was 6.06.

What about the pIC50 [2] of the same compound?
Its pIC50 is 5.70.

With `CCN(Cc1cc(C(F)(F)F)ccc1-c1cc(CC(=O)O)ccc1OC)C(=O)OCc1cccc(Cl)c1` as the compound, how does the pIC50 [1] read?
The pIC50 was 8.70.

And the pIC50 [2]?
The pIC50 was 8.00.

Which results are given for `C[C@H]1[C@@H](c2ccccc2)OC(=O)N1Cc1cc(C(F)(F)F)ccc1-c1cccc(C(=O)O)c1`?
pIC50 [1]: 4.57; pIC50 [2]: 4.04

With `COc1ccc(CC(=O)O)cc1-c1ccc(C(F)(F)F)cc1CNCCc1ccccc1` as the compound, how does the pIC50 [1] read?
The pIC50 was 5.47.

What about the pIC50 [2] of the same compound?
The pIC50 was 4.96.

Which results are given for `C[C@H]1[C@@H](c2ccccc2)OC(=O)N1Cc1cc(C(F)(F)F)ccc1-c1cccc(CCC(=O)O)c1`?
pIC50 [1]: 5.01; pIC50 [2]: 4.12

With `COc1ccc(CC(=O)O)cc1-c1ccc(C(F)(F)F)cc1CNC(=O)OCc1ccccc1` as the compound, how does the pIC50 [1] read?
Its pIC50 is 7.35.

What about the pIC50 [2] of the same compound?
Its pIC50 is 6.62.

With `COC(=O)N(CCc1ccccc1)Cc1cc(C(F)(F)F)ccc1-c1cc(CC(=O)O)ccc1OC` as the compound, how does the pIC50 [1] read?
The pIC50 was 7.62.

What about the pIC50 [2] of the same compound?
The pIC50 was 7.21.

What does the source list for `CCN(Cc1cc(C(F)(F)F)ccc1-c1cc(CC(=O)O)ccc1OC)C(=O)OCc1ccc(Cl)cc1`?
pIC50 (Thromboxane A2 receptor): 4.95; inhibition at 10 µM (hERG (KCNH2)): 22%; pIC50 (Cytochrome P450 2D6): < 4.52; pIC50 [1]: 8.52; pIC50 (Cytochrome P450 2C9): 4.74; pIC50 [3]: 5.40; pIC50 [2]: 8.15; pIC50 (Cytochrome P450 3A4): 4.68; pIC50 (Prostacyclin receptor): 4.48

What does the source list for `COc1ccc(CC(=O)O)cc1-c1ccc(C(F)(F)F)cc1CN(C(=O)OCc1ccccc1)C1CCCC1`?
pIC50 [1]: 7.96; pIC50 [2]: 7.28

With `COc1ccc(CC(=O)O)cc1-c1ccc(C(F)(F)F)cc1CN(C)C(=O)OCc1ccccc1` as the compound, how does the pIC50 [1] read?
The pIC50 was 8.40.

What about the pIC50 [2] of the same compound?
Its pIC50 is 7.74.

With `COc1ccc(CC(=O)O)cc1-c1ccc(F)cc1CN1C(=O)O[C@H](c2ccccc2)[C@@H]1C` as the compound, how does the pIC50 [1] read?
The pIC50 was 6.44.

What about the pIC50 [2] of the same compound?
The pIC50 was 5.89.

With `CCN(Cc1cc(C(F)(F)F)ccc1-c1cc(CC(=O)O)ccc1OC)C(=O)OCc1ccccc1Cl` as the compound, how does the pIC50 [1] read?
The pIC50 was 8.52.

And the pIC50 [2]?
Its pIC50 is 7.96.

Which results are given for `CCN(Cc1cc(C(F)(F)F)ccc1-c1cc(CC(=O)O)ccc1OC)C(=O)OCc1ccccc1`?
pIC50 (Thromboxane A2 receptor): 4.64; Activity (Mus musculus): Active; half-life [4]: 7.4 h; half-life [5]: 8.7 h; pIC50 (Cytochrome P450 2D6): < 4.52; bioavailability [6]: 77%; bioavailability [7]: 89%; pIC50 (Cytochrome P450 2C9): 4.74; pIC50 [3]: 5.40; pIC50 (Cytochrome P450 3A4): 4.74; pIC50 (Prostacyclin receptor): 4.25

What does the source list for `CCN(Cc1cc(C(F)(F)F)ccc1-c1cc(CC(=O)O)ccc1OC)C(=O)OCc1cc(F)cc(F)c1`?
pIC50 [1]: 8.52; pIC50 [2]: 7.96

With `C[C@H]1[C@@H](c2ccccc2)OC(=O)N1Cc1cc(C(F)(F)F)ccc1-c1ccccc1CC(=O)O` as the compound, how does the pIC50 [1] read?
Its pIC50 is 4.39.

What about the pIC50 [2] of the same compound?
The pIC50 was 4.21.

Which results are given for `COc1ccc(CC(=O)O)cc1-c1ccc(C(F)(F)F)cc1CN1C(=O)O[C@H](c2ccccc2)[C@@H]1C`?
pIC50 (Thromboxane A2 receptor): 4.20; pIC50 (Cytochrome P450 2D6): < 4.52; pIC50 [1]: 6.74; pIC50 (Cytochrome P450 2C9): < 4.52; pIC50 [3]: 4.50; pIC50 [2]: 5.35; pIC50 (Cytochrome P450 3A4): < 4.52

With `C[C@H]1[C@@H](c2ccccc2)OC(=O)N1Cc1cc(C(F)(F)F)ccc1-c1cccc(CC(=O)O)c1` as the compound, how does the pIC50 [1] read?
The pIC50 was 6.47.

What about the pIC50 [2] of the same compound?
The pIC50 was 5.52.
